Experimental data taken from ChEMBL document CHEMBL4368908 (J Med Chem, 2019).
pIC50: −log10 of the molar value. The source made the active and inactive calls. The calls are words filed in the database; no cut-off is given here.

Tests used:
[1] = target: T1, Inositol hexakisphosphate kinase 2 (Homo sapiens, UniProt Q9UHH9); assay: Inhibition of human IP6K2 using insP6 as substrate preincubated for 15 mins followed by substrate and measured after 30 mins by TR-FRET assay
T1 sequence (Q9UHH9 whole entry): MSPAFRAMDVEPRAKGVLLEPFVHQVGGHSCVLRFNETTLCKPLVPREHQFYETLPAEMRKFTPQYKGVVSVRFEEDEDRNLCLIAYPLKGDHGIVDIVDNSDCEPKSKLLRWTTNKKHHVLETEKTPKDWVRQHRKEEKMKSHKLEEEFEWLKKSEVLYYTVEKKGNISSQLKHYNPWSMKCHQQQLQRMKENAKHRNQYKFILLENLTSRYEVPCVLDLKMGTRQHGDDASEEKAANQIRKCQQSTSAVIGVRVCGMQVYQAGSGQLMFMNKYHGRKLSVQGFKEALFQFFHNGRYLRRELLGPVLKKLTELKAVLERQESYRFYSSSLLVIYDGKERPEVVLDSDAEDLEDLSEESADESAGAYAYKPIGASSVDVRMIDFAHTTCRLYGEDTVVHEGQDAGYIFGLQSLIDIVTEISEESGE

[2] = target: T2, Inositol polyphosphate multikinase (Homo sapiens, UniProt Q8NFU5); assay: Inhibition of human IPMK using insP3 as substrate preincubated for 15 mins followed by substrate and measured after 30 mins by TR-FRET assay
T2 sequence (Q8NFU5 whole entry): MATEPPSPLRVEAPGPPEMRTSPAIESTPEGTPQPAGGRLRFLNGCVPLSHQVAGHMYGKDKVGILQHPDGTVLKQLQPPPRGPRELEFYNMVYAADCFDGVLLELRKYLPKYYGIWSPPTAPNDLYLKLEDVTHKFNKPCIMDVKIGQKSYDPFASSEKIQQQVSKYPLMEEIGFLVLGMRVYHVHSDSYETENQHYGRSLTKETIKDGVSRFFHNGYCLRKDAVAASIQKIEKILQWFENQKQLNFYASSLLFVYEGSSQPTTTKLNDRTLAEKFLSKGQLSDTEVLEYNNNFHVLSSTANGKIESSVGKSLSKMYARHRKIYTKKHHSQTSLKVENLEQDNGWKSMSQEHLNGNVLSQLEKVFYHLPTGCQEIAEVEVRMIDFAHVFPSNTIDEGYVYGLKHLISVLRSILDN

[3] = species on record: Homo sapiens; assay: Selectivity ratio of IC50 for human IPMK to IC50 for human IP6K2
Method in brief: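 Recombinant human IPMK (12 nM) or IP6K2 (400 nM) equilibrated 15 min at room temperature with compound (10-point, 0.005–100 μM, 1% DMSO) in 50 mM HEPES pH 7.5, 0.01% Brij-35, 10 mM MgCl₂, 1 mM EGTA. Reaction started with 10 μM ATP plus 10 μM InsP₃ (IPMK) or InsP₆ (IP6K2), run 30 min. ADP detected by Adapta TR-FRET. IC50 from 4-parameter fit.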

[4] = system: HCT-116; assay: Down regulation of insp5 levels in human [3H]-inositol-labelled HCT116 cells at 10 uM after 3.5 hrs by HPLC analysis; type: functional, cell-based
Method in brief: (§1)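 HCT116 cells labelled with [3H]inositol at 20 μCi/ml, then treated 3.5 h with 10 μM flavonoid in DMSO (final 0.1%; vehicle controls). Quenched with PCA; extracted [3H]InsP5, InsP6 and InsP7 resolved by CarboPac HPLC and quantified as peak DPM relative to DMSO control.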

[5] = target: T2, Inositol polyphosphate multikinase; assay: Inhibition of IPMK in human [3H]-inositol-labelled HCT116 cells assessed as reduction in insp5 levels at 10 uM after 3.5 hrs by HPLC analysis relative to control; method in brief: as §1
[6] = target: T2, Inositol polyphosphate multikinase; assay: Inhibition of IPMK in [3H]-inositol-labelled HEK293 cells assessed as reduction in insp5 levels at 2.5 uM after 3.5 hrs by HPLC analysis relative to control; type: cell-based
Method in brief: (§2)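 HEK293 cells labelled with [3H]inositol (20 μCi/ml), treated 3.5 h with 2.5 μM flavonoid in DMSO (final 0.1%; vehicle controls). PCA-quenched extracts analysed by CarboPac HPLC for InsP5, InsP6, InsP7 relative to DMSO control. Means ± SE, n=3; Dunnett's one-way ANOVA.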

[7] = system: HEK293; assay: Down regulation of insp5 levels in [3H]-inositol-labelled HEK293 cells at 2.5 uM after 3.5 hrs by HPLC analysis; type: functional, cell-based; conditions: Homo sapiens; method in brief: as §2
[8] = target: RAC-alpha serine/threonine-protein kinase (Homo sapiens) (UniProt P31749); assay: Effect on AKT activity in human HCT116 cells assessed as AKT phosphorylation at T308 residues at 2.5 uM after 3 hrs by Western blot analysis; type: cell-based
Sequence of RAC-alpha serine/threonine-protein kinase (Homo sapiens) (P31749 whole entry): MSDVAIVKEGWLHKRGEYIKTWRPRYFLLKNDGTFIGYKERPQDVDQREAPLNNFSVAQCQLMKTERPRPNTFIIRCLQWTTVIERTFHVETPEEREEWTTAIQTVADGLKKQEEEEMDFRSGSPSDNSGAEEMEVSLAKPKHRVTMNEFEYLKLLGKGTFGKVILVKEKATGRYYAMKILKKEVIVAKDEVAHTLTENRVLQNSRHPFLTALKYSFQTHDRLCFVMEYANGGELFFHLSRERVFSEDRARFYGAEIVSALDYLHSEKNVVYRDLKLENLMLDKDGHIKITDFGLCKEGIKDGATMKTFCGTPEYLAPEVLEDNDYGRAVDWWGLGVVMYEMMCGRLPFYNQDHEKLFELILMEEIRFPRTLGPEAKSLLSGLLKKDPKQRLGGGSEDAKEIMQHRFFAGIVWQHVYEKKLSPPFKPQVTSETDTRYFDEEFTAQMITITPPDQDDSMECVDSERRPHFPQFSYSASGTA
Method in brief: (§3)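 Cells (3T3-L1 preadipocytes 2 days post-confluent; HCT116 1 day post-confluent) treated 3 h with 2.5 μM flavonoid in DMSO (final DMSO 0.1%, vehicle control). Lysed in Tris pH 7.4/NaCl/Triton X-100 with protease-phosphatase inhibitors; 20 μg protein by SDS-PAGE and immunoblot for phospho-AKT T308 and total AKT. pAKT/total AKT ratio normalized to sum of ratios per gel; Dunnett's one-way ANOVA versus DMSO.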

[9] = target: RAC-alpha serine/threonine-protein kinase (Mus musculus) (UniProt P31750); assay: Activation of AKT activity in mouse 3T3-L1 cells assessed as increase in AKT phosphorylation at T308 residues at 2.5 uM after 3 hrs by Western blot analysis; type: cell-based; method in brief: as §3
Sequence of RAC-alpha serine/threonine-protein kinase (Mus musculus) (P31750 whole entry): as the sequence (P31749 whole entry) above, with S2N, A50S, T100A, K112R, E117T, K389T, G410N, H415D counted along it

[10] = target: T3, Inositol hexakisphosphate kinase 2 (Mus musculus) (UniProt Q80V72); assay: Inhibition of IP6K2 in mouse 3T3-L1 cells assessed as AKT phosphorylation at T308 at 1 uM after 3 hrs by Western blot analysis; type: cell-based
T3 sequence (whole entry): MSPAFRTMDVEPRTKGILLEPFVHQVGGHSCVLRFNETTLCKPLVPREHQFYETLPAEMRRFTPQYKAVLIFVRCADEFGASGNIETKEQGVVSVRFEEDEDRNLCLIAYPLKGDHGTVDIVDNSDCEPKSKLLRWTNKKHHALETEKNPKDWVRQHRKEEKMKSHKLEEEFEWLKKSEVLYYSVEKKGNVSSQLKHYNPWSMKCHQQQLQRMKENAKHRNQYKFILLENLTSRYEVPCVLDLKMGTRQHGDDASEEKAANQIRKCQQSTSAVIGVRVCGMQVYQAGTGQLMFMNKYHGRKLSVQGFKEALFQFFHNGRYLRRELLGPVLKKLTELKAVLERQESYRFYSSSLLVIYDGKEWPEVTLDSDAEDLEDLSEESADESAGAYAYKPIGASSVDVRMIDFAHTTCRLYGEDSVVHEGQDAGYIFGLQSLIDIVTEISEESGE
Method in brief: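 TNP reference treatment: 2-day post-confluent 3T3-L1 preadipocytes given 1 μM TNP in DMSO (final 0.1%) for 3 h. Lysates (20 μg protein) immunoblotted for phospho-AKT T308 and total AKT. pAKT/total AKT ratio normalized to sum of ratios per gel; one-way ANOVA (Dunnett) versus DMSO vehicle.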

[11] = target: T2, Inositol polyphosphate multikinase; assay: Inhibition of IPMK in human [3H]-inositol-labelled HCT116 cells assessed as reduction in insp5 levels at 2.5 uM up to 200 mins by HPLC analysis relative to control
Method in brief: (§4)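 Time course: HCT116 cells prelabelled with [3H]inositol (20 μCi/ml) and treated with 2.5 μM flavonoid in DMSO (final 0.1%) for the indicated times. InsP5, InsP6 and InsP7 measured by CarboPac HPLC after PCA quench and extraction. Means ± SE, n=3–4.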

[12] = system: HCT-116; assay: Down regulation of insp5 levels in human [3H]-inositol-labelled HCT116 cells at 2.5 uM after 3.5 hrs by HPLC analysis; type: functional, cell-based
Method in brief: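 HCT116 cells labeled with [³H]inositol (20 μCi/ml) were treated for 3.5 h with 2.5 μM flavonoid; compounds were added in DMSO, final 0.1%. Cells were PCA-quenched, and InsPs were extracted and resolved by CarboPac HPLC. Values are versus DMSO controls, n=3–4, by one-way ANOVA (Dunnett).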

[13] = target: T2, Inositol polyphosphate multikinase; assay: Inhibition of IPMK in human [3H]-inositol-labelled HCT116 cells assessed as reduction in insp5 levels at 2.5 uM after 3.5 hrs by HPLC analysis relative to control
Method in brief: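 [3H]inositol-labelled (20 μCi/ml) HCT116 cells exposed 3.5 h to 2.5 μM flavonoid in DMSO (final 0.1%). PCA quench, extraction and CarboPac HPLC of InsP5/InsP6/InsP7, compared with DMSO vehicle control. Means ± SE, n=3–4; Dunnett's one-way ANOVA versus DMSO.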

[14] = target: RAC-alpha serine/threonine-protein kinase (Homo sapiens) (UniProt P31749); assay: Effect on AKT activity in human HCT116 cells assessed as AKT phosphorylation at T308 residues at 10 uM after 3 hrs by Western blot analysis; type: cell-based
[15] = target: RAC-alpha serine/threonine-protein kinase (Mus musculus) (UniProt P31750); assay: Activation of AKT activity in mouse 3T3-L1 cells assessed as increase in AKT phosphorylation at T308 residues at 10 uM after 3 hrs by Western blot analysis; type: cell-based
[16] = system: HCT-116; assay: Down regulation of insp5 levels in human [3H]-inositol-labelled HCT116 cells at 2.5 uM up to 200 mins by HPLC analysis; type: functional, cell-based; method in brief: as §4

Row | Structure (SMILES) | pIC50 [1] | pIC50 [2] | Ratio IC50 [3] | inhibition [12] | inhibition [13] | also measured
1 | O=c1cc(-c2ccc(O)c(O)c2)oc2ccccc12 | 4.94 | < 4.52 | > 2.6 | – | – | –
2 | O=c1cc(-c2ccc(O)c(O)c2)oc2cccc(O)c12 | 5.10 | < 4.52 | > 3.8 | – | – | –
3 | O=c1cc(-c2ccc(O)cc2)oc2cc(O)ccc12 | 4.74 | < 4.52 | > 1.6 | – | – | –
4 | O=c1cc(-c2ccc(O)cc2)oc2cccc(O)c12 | < 4.52 | < 4.52 | – | – | – | –
5 | O=c1cc(-c2ccc(O)cc2)oc2ccc(O)cc12 | 4.89 | < 4.52 | > 2.3 | – | – | –
6 | COc1ccc(-c2cc(=O)c3c(O)cc(O)cc3o2)cc1O | – | – | – | inactive | inactive | inhibition [4]: inactive; inhibition [5]: inactive; inhibition [6]: inactive; inhibition [7]: inactive; Activity [8]: inactive; Activity [9]: Active; inhibition [10]: Active; inhibition [11]: inactive
7 | O=[N+]([O-])c1ccc(CNc2nc(NCc3cccc(C(F)(F)F)c3)nc3[nH]cnc23)cc1 | – | – | – | – | – | Activity [14]: inactive; Activity [15]: Active
8 | COc1ccc(-c2cc(=O)c3c(O)cc(O)cc3o2)cc1 [ACACETIN] | 5.24 | < 4.52 | > 5.3 | – | – | –
9 | O=c1cc(-c2ccc(O)cc2)oc2cc(O)cc(O)c12 [APIGENIN] | 5.15 | 4.54 | 4.1 | – | – | –
10 | O=C1C[C@@H](c2ccc(O)c(O)c2)Oc2cc(O)cc(O)c21 [ERIODICTYOL] | 4.60 | < 4.52 | > 1.2 | – | – | –
11 | COc1cc(O)c2c(=O)cc(-c3ccc(O)cc3)oc2c1 [GENKWANIN] | 4.62 | < 4.52 | > 1.3 | – | – | –
12 | COc1cc(-c2oc3cc(O)cc(O)c3c(=O)c2O)ccc1O [ISORHAMNETIN] | 6.30 | 5.66 | 4.4 | inactive | inactive | –
13 | O=c1c(O)c(-c2ccc(O)cc2)oc2cc(O)cc(O)c12 [KAEMPFEROL] | 5.60 | 5.36 | 1.8 | inactive | inactive | –
14 | O=c1cc(-c2ccc(O)c(O)c2)oc2cc(O)cc(O)c12 [LUTEOLIN] | 5.89 | 5.26 | 4.2 | inactive | inactive | inhibition [6]: inactive; inhibition [7]: inactive; Activity [8]: inactive; Activity [9]: Active; inhibition [10]: Active
15 | O=c1c(O)c(-c2cc(O)c(O)c(O)c2)oc2cc(O)cc(O)c12 [MYRICETIN] | 6.15 | 5.96 | – | inactive | inactive | –
16 | O=C1C[C@@H](c2ccc(O)cc2)Oc2cc(O)cc(O)c21 [NARINGENIN] | < 4.52 | < 4.52 | – | – | – | –
17 | O=c1c(O)c(-c2ccc(O)c(O)c2)oc2cc(O)cc(O)c12 [QUERCETIN] | – | 5.64 | – | inactive | inactive | inhibition [4]: inactive; inhibition [5]: 25%; inhibition [6]: inactive; inhibition [7]: inactive; Activity [8]: inactive; Activity [9]: Active; inhibition [10]: Active; inhibition [16]: inactive; inhibition [11]: inactive
18 | COc1cc(O)c2c(=O)c(O)c(-c3ccc(O)c(O)c3)oc2c1 [RHAMNETIN] | 5.74 | 4.85 | > 7.8 | inactive | inactive | –
